Measured values from ChEMBL document CHEMBL2311369, “Synthesis and anticonvulsant activity of new phenytoin derivatives” (Eur J Med Chem, 2013).

Columns and labels:
Mus musculus [1] = assay: Anticonvulsant activity in albino mouse assessed as protection against subcutaneous metrazol-induced seizures at 100 mg/kg, po administered 60 mins prior challenge measured over 20 mins; assay type: functional
In short: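 Adult albino mice (20–25 g, both sexes), groups of six, dosed orally with 100 mg/kg; a separate group of six serves as control. Pentylenetetrazole 85 mg/kg given s.c. 60 min after dosing. Each mouse is watched alone for 20 min for tonic-clonic convulsions lasting at least 5 s. Mice without generalized convulsions count as protected; result is % protection.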

Mus musculus [2] = assay: Anticonvulsant activity in albino mouse assessed as protection against maximal electroshock-induced seizures measuring mean convulsion threshold at 100 mg/kg, po after 60 mins; assay type: functional
In short: (§1)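 Adult albino mice (20–25 g, both sexes), groups of six, dosed orally with compound suspended in 1% Tween 80; vehicle controls. 60 min later, ear-electrode current ramped from 1 mA in 0.1 mA/0.2 s steps at 50 Hz until tonic hind-limb extension. Read-out is mean maximal tolerated current (mA), reported as mean ± S.E. of 5–6 animals. One-way ANOVA with Tukey post test versus control.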

Mus musculus [3] = assay: Neurotoxicity in albino mouse assessed as neurological deficit at 100 mg/kg, ip measured after 1 hr for period of 300 seconds by rotarod test; assay type: toxicity, organism-based; set-up: dose 100 mg/kg, route intraperitoneal; settings: in vivo
In short: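 Rotarod at 6 rpm with a 3 cm rod. Male albino mice get two training sessions of 10 and 15 min first. Compound given i.p. at 100 mg/kg in 1% Tween 80, groups of six; vehicle-treated controls. Mice are retested 1 h later. Result is % of mice unable to stay on the rod for 300 s.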

Mus musculus [4] = assay: Anticonvulsant activity in albino mouse assessed as protection against maximal electroshock-induced seizures measuring mean convulsion threshold at 30 mg/kg, po after 60 mins; assay type: functional; in short: as §1

Q: What does the source list for `CCNc1nnc(CN2C(=O)NC(c3ccccc3)(c3ccccc3)C2=O)s1`?
A: Activity (Mus musculus [1]): 60%; Activity (Mus musculus [2]): 5 mA

Q: What does the source list for `Cc1ccc(Nc2nnc(CN3C(=O)NC(c4ccccc4)(c4ccccc4)C3=O)s2)cc1`?
A: Activity (Mus musculus [1]): 40%; Activity (Mus musculus [2]): 5.2 mA

Q: How did the Activity (Mus musculus [1]) turn out when `COc1ccc(Nc2nnc(CN3C(=O)NC(c4ccccc4)(c4ccccc4)C3=O)s2)cc1` was run?
A: 20%

Q: And the Activity (Mus musculus [2])?
A: 4 mA

Q: How did the Activity (Mus musculus [1]) turn out when `O=C1NC(c2ccccc2)(c2ccccc2)C(=O)N1Cc1nnc(Nc2ccc(Cl)cc2)s1` was run?
A: 0%

Q: And the Activity (Mus musculus [2])?
A: 4.25 mA

Q: Which Activity (Mus musculus [1]) does the source give for `CCn1c(S)nnc1CN1C(=O)NC(c2ccccc2)(c2ccccc2)C1=O` here?
A: 40%

Q: And the Activity (Mus musculus [2])?
A: 5.8 mA

Q: Which results are given for `O=C1NC(c2ccccc2)(c2ccccc2)C(=O)N1Cc1nnc(S)n1-c1ccccc1`?
A: Activity (Mus musculus [3]): 33.33%; Activity (Mus musculus [1]): 40%; Activity (Mus musculus [2]): 6.6 mA

Q: What does the source list for `Cc1ccc(-n2c(S)nnc2CN2C(=O)NC(c3ccccc3)(c3ccccc3)C2=O)cc1`?
A: Activity (Mus musculus [1]): 20%; Activity (Mus musculus [2]): 6.6 mA

Q: What does the source list for `COc1ccc(-n2c(S)nnc2CN2C(=O)NC(c3ccccc3)(c3ccccc3)C2=O)cc1`?
A: Activity (Mus musculus [3]): 50%; Activity (Mus musculus [1]): 40%; Activity (Mus musculus [2]): 6.6 mA

Q: For `O=C1NC(c2ccccc2)(c2ccccc2)C(=O)N1Cc1nnc(S)n1-c1ccc(Cl)cc1`, which Activity (Mus musculus [1]) is on record?
A: 40%

Q: And the Activity (Mus musculus [2])?
A: 6.2 mA

Q: Which Activity (Mus musculus [3]) does the source give for `O=C1NC(c2ccccc2)(c2ccccc2)C(=O)N1Cc1nnc(S)o1` here?
A: 40%

Q: What about the Activity (Mus musculus [1]) of the same molecule?
A: 80%

Q: And the Activity (Mus musculus [2])?
A: 5.5 mA

Q: How did the Activity (Mus musculus [1]) turn out when `CCNC(=S)NNC(=O)CN1C(=O)NC(c2ccccc2)(c2ccccc2)C1=O` was run?
A: 40%

Q: And the Activity (Mus musculus [2])?
A: 5.2 mA

Q: With `O=C(CN1C(=O)NC(c2ccccc2)(c2ccccc2)C1=O)NNC(=S)Nc1ccccc1` as the molecule, how does the Activity (Mus musculus [3]) read?
A: 0%

Q: What about the Activity (Mus musculus [1]) of the same molecule?
A: 50%

Q: What about the Activity (Mus musculus [4]) of the same molecule?
A: 6.143 mA

Q: What about the Activity (Mus musculus [2]) of the same molecule?
A: 8.4 mA

Q: `Cc1ccc(NC(=S)NNC(=O)CN2C(=O)NC(c3ccccc3)(c3ccccc3)C2=O)cc1` was tested. Which Activity (Mus musculus [1]) did it give?
A: 60%

Q: And the Activity (Mus musculus [2])?
A: 5.8 mA

Q: Which results are given for `COc1ccc(NC(=S)NNC(=O)CN2C(=O)NC(c3ccccc3)(c3ccccc3)C2=O)cc1`?
A: Activity (Mus musculus [3]): 16.67%; Activity (Mus musculus [1]): 80%; Activity (Mus musculus [2]): 4 mA

Q: Which Activity (Mus musculus [1]) does the source give for `O=C(CN1C(=O)NC(c2ccccc2)(c2ccccc2)C1=O)NNC(=S)Nc1ccc(Cl)cc1` here?
A: 0%

Q: What about the Activity (Mus musculus [2]) of the same molecule?
A: 5.4 mA

Q: Which Activity (Mus musculus [1]) does the source give for `O=C1NC(c2ccccc2)(c2ccccc2)C(=O)N1Cc1nnc(Nc2ccccc2)s1` here?
A: 60%

Q: And the Activity (Mus musculus [2])?
A: 5 mA

Q: Which results are given for `O=C1NC(=O)C(c2ccccc2)(c2ccccc2)N1` [PHENYTOIN]?
A: Activity (Mus musculus [1]): 80%; Activity (Mus musculus [2]): 7.25 mA
